A selection: hits, their analogues and other compounds. The true share with any hit is near 2.9%.
C2C12 statin: suppressors of statin myotoxicity in C2C12 myotubes, primary screen, cell-based, single point, plate reader. C2C12 myotubes + simvastatin, ATP luminescence, 48 h; scaled: DMSO 0, geranylgeraniol control 100. rescue of ATP level, % at 7.49 µM. actives 0.78% (n = 330,000);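 active = mean ATP rescue above about 67%, or every replicate alone reaching that limit, limit read from the data, passing the limit was not always enough; inconclusive = no clear call, values can overlap the other calls; inactive = mean under the limit and some replicate under it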;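 note: myotubes were challenged with 10 µM simvastatin during compound exposure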
S100A4 inh HTS: inhibitors of S100A4-myosin IIA peptide binding, primary screen, biochemical, fluorescence polarization, TAMRA-MyoIIA peptide; inhibition, % at 10.7 µM; actives 0.14% (n = 360,000);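 active = mean inhibition of at least 70% across replicates, with every replicate also reaching that level; inconclusive = mean inhibition reaches 70% but some replicates fall short; inactive = mean inhibition below 70%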
Target sequence (P26447 whole entry, looked up): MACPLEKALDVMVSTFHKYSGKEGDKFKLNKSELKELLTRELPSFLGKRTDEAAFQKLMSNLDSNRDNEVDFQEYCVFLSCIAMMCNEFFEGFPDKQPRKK
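Test system: S100A4 monomer protein; Medium: HEPES pH 7.2 with CaCl2, KCl, NaCl, DTT, Triton; Probe or stimulus: TAMRA-labelled myosin IIA heavy-chain peptide probe, 5 nM; Doses: one dose per compound; Times: polarization read 5 min after assay mix addition, stable 5–60 min; Benchmarks: neutral control DMSO, positive control TFP.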
PGC1a acetyl inh: inhibitors of PGC1a acetylation signal, primary screen, cell-based, U2OS, AlphaScreen, inhibitor mode | AID 651687, 2012 | actives 0.17% (n = 350,000) | inhibition, % at 15.6 µM | AlphaScreen anti-acetyl-lysine; with virally co-expressed GCN5 acetyltransferase;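 active = every replicate shows inhibition of at least 40%; inconclusive = mean inhibition at least 40% but some replicate below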;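 note: 0% = neutral control wells and 100% = positive control wells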
SIRT5 inh: SIRT5 desuccinylase inhibitors, primary screen, biochemical, fluorescence imaging, single point, set 5. NAD-dependent protein deacylase sirtuin-5, mitochondrial (Homo sapiens), Q9NXA8. Purified SirT5, succinyl-peptide AMC, trypsin-coupled fluorescence. inhibition, % at 15 µM. actives 1.1% (n = 330,000); in the data active = inhibition above about 15%; inconclusive = no clear call, values can overlap the other calls
Target sequence (Q9NXA8 whole entry, looked up): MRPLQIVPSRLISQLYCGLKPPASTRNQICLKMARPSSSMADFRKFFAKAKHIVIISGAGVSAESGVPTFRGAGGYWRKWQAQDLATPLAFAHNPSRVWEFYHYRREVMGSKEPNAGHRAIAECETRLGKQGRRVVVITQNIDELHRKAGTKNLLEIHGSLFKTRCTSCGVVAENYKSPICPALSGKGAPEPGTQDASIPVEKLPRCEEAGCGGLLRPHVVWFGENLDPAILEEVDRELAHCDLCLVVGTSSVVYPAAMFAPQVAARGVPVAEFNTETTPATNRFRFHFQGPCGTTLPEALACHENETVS
DENV2 CPE rescue: inhibitors of DENV2 cytopathic effect, primary screen, cell-based, plate reader, single concentration. AID 651640, 2012. CPE inhibition, % at 9.99 µM. actives 1.7% (n = 350,000). DENV2-infected cells, cytopathic effect rescue; in the data active = CPE inhibition above about 20%, passing the limit was not always enough; inconclusive = no clear call, values can overlap the other calls; tested in BHK-21 cells;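 note: 0% = median of neutral control wells and 100% = median of positive control wells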
* hit, by the source's call; ? = inconclusive; nt = no result shown; ! = not active in a repeat.

SMILES | C2C12 statin | S100A4 inh HTS | PGC1a acetyl inh | SIRT5 inh | DENV2 CPE rescue
CC(C)CC#Cc1ccc([C@H]2[C@H]3CN(C(=O)c4ccccn4)CC(=O)N3[C@H]2CO)cc1 | nt | -2 | 1 | -2 | -4
CCCCn1c(O)c(/C=C2\C=Nc3ccccc32)c(=O)[nH]c1=O | 15 | 81* | 0 | 0 | 0
COCC(=O)N1CC[C@@H]2[C@H](CO)Nc3ccc(C#Cc4ccccc4)cc3[C@@H]21 | -18 | 2 | -10 | 5 | -10
C[C@H]1CN([C@@H](C)CO)C(=O)c2cccc(NC(=O)c3nc4ccccc4s3)c2O[C@H]1CN(C)S(=O)(=O)c1ccc(F)cc1 | -15 | -14 | -2 | 1 | -3
CCN(CC)C1CCN(Cc2c(C(=O)N3CCCCCCC3)nc3ccc(Cl)cn23)C1 (centres undefined) | -7 | -3 | nt | -2 | 35*
CC(C)NC(=O)Nc1ccc2c(c1)C(=O)N([C@@H](C)CO)C[C@@H](C)[C@H](CN(C)C(=O)Nc1ccc3c(c1)OCO3)O2 | 21 | -4 | -1 | -1 | 28*
Cc1cccc(S(=O)(=O)N2CC[C@@H]3[C@@H](CO)N(C)c4ccc(-c5ccccc5F)cc4[C@@H]32)c1 | 23 | -1 | -11 | 7 | 35*
C/C=C/c1ccc2c(c1)O[C@H](CN(C)Cc1cccc(F)c1)[C@@H](C)CN([C@@H](C)CO)S2(=O)=O | -17 | 23 | -4 | 17* | 3
C[C@H](CO)N1C[C@H](C)[C@@H](CN(C)Cc2ccc(C(=O)Nc3ccccc3N)cc2)Oc2ccc(NS(=O)(=O)c3cccs3)cc2C1=O | -32 | 7 | 10 | nt | -5
CC(C)CNC(=O)C1(C)CCCCCN1C(=O)c1csnn1 (centres undefined) | 2 | -1 | 9 | nt | 113*
CCNC(=O)C[C@@H]1CC[C@@H](NS(=O)(=O)c2ccc(F)cc2)[C@H](CO)O1 | -5 | 96* | 4 | 0 | 14
CC(C)CC#Cc1cnc2c(c1)C(=O)N([C@@H](C)CO)C[C@H](C)[C@H](CN(C)C(=O)Cc1ccncc1)O2 | -8 | 2 | -4 | 0 | 2
C[C@H]1CN([C@@H](C)CO)C(=O)Cc2cc(NC(=O)CCCCCC(=O)Nc3ccccc3N)ccc2O[C@H]1CN(C)Cc1ccc(-c2ccccc2)cc1 | 142* | -2 | -9 | -4 | 3
C[C@H](CO)N1C[C@H](C)[C@@H](CN(C)C(=O)CCC(F)(F)F)OCCCC[C@H](C)Oc2ccc(NS(C)(=O)=O)cc2C1=O | -11 | -3 | 5 | -1 | -1
O=C(Nc1ccc(F)cc1)N1CCCCN2[C@H](CO)[C@H](c3ccc(C#Cc4ccccn4)cc3)[C@H]2C1 | nt | 87* | 5 | -1 | -10
CC(NC(=O)CCc1ccccc1)c1ccc2c(c1)OCO2 (centres undefined) | 3 | 0 | 2 | 4 | 29*
Cc1ccc(OCCCCNC(C)c2ccccc2)c(C)c1 (centres undefined) | 7 | -2 | 4 | -1 | 29*
CCC(=O)N1CCCCN2[C@H](C1)[C@H](c1ccc(-c3cccc(C#N)c3)cc1)[C@@H]2CO | 2 | -22 | -19 | 2 | 1
NC(=O)C1CCN(c2oc(/C=C/c3ccc(F)cc3)nc2S(=O)(=O)c2ccccc2)CC1 | 0 | -2 | -17 | -2 | ?
N#C[C@H]1N[C@@H](CO)[C@@H]1c1ccc(C#CC2CCCC2)cc1 | -18 | 3 | -19 | 2 | -9
CO[C@H]1CN(C)C(=O)c2ccc(NC(=O)C3CCCCC3)cc2OC[C@@H](C)N(Cc2nccs2)C[C@H]1C | 23 | -36 | nt | 3 | -4
COC(=O)[C@]12C[C@H](CC(=O)NCc3cccc(C(F)(F)F)c3)C(=O)N(CCC3=CCCCC3)C1=C[C@H](C(C)(C)C)O[C@@H]2C | nt | 1 | nt | nt | ?
COc1ccc(CN(C)C[C@H]2Oc3ccc(NS(=O)(=O)c4cn(C)cn4)cc3CC(=O)N([C@@H](C)CO)C[C@H]2C)cc1 | 5 | nt | 0 | 0 | nt
CCCNC(=O)N1[C@H](CO)[C@H]2c3ccccc3N(C(=O)Nc3cccc(F)c3)C[C@H]21 | 2 | -16 | 5 | -2 | 3
COc1ccccc1-c1cn(CC[C@H]2CC[C@@H](NC(=O)NC(C)C)[C@H](CO)O2)nn1 | -5 | 19 | 2 | 1 | 28*
SMILES | C2C12 statin | S100A4 inh HTS | PGC1a acetyl inh | SIRT5 inh | DENV2 CPE rescue
COc1ccc(NC(=O)Nc2ccc3c(c2)C(=O)N([C@H](C)CO)C[C@H](C)[C@@H](CN(C)C(=O)Nc2ccc(C(F)(F)F)cc2)OCCCC[C@@H](C)O3)cc1 | nt | -2 | 8 | 1 | ?
Cc1cc(NC(=O)c2ccccc2Cl)no1 | -4 | nt | 1 | nt | nt
C[C@@H]1CN([C@H](C)CO)C(=O)c2cc(Br)cnc2O[C@H]1CN(C)C(=O)C1CCC1 | 4 | nt | 0 | nt | nt
C[C@H](CO)N1C[C@H](C)[C@H](CN(C)C(=O)Nc2ccccc2F)Oc2cc(-c3ccc(F)cc3)ccc2S1(=O)=O | -59 | -3 | 10 | -4 | 26*
O=C(c1cccnc1)N1CC2(C1)[C@@H](c1ccccc1)[C@H](CO)N2Cc1cccnc1 | nt | 2 | -3 | -13 | -2
C[C@@H]1CN([C@H](C)CO)C(=O)c2cc(NC(=O)C3CCCCC3)ccc2O[C@H]1CN(C)S(C)(=O)=O | -13 | -7 | nt | 2 | -2
O=C(N[C@@H]1CC[C@@H](CCn2cc(-c3ccccc3)nn2)O[C@@H]1CO)c1ccccc1F | -2 | -49 | -15 | 0 | -2
CCCCC(=O)Nc1cc([N+](=O)[O-])ccc1Cl | nt | 2 | nt | -1 | 23*
O=C(NC[C@H]1[C@H](c2ccccc2)[C@H](CO)N1CC1CCCC1)c1cccnc1 | 10 | nt | -2 | nt | -16
C[C@H](CO)N1C[C@H](C)[C@H](CN(C)Cc2ccc(-c3ccccc3)cc2)Oc2ccc(NS(C)(=O)=O)cc2C1=O | -21 | -2 | 3 | 1 | -1
O=C(Cc1ccccc1)N1C[C@H]2[C@@H](c3ccccc31)[C@@H](CO)N2C(=O)C1CC1 | 1 | 6 | 4 | -1 | 25*
CO[C@H](CN(C)S(=O)(=O)c1ccc(C)cc1)[C@H](C)CN(Cc1ccccc1Cl)[C@H](C)CO | -7 | 9 | -14 | -3 | 0
CCN(CC(=O)Nc1ccccc1OC)CC(=O)Nc1sccc1C#N | 8 | 0 | 1 | 15* | -4
OC(CC1CC12c1ccccc1-c1ncccc12)(c1ccccc1)c1ccccc1 (centres undefined) | -5 | nt | -3 | nt | nt
CC(C)NC(=O)Nc1ccc2c(c1)CC(=O)N([C@@H](C)CO)C[C@@H](C)[C@@H](CN(C)CC1CCCCC1)O2 | -8 | -3 | nt | 5 | -6
